In the array DNA melting data of Ke et al. (doi:10.1101/2024.01.08.574731):

Experiments:
[1] = folding enthalpy; higher = less favourable; fluorescence melt of hairpins on a sequencing array, two-state fit; details: sodium 0.088 M
How it was run: (§1)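 In 50 mM Na-HEPES pH 8.0 containing 25 mM NaCl, hairpins from the library on a sequenced MiSeq flow cell were imaged for Cy3 fluorescence at 2.5 °C steps up to 60 °C, with Cy3 and quencher oligos annealed. After normalisation to pre-quench Cy3 and to control constructs, two-state fits with bootstrapping gave melting temperature and folding enthalpy. Four replicates were combined by inverse-variance weighting, and fitted temperatures were shifted up by 9.35 °C to match UV melts.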

[2] = melting temperature; fluorescence melt of hairpins on a sequencing array, two-state fit, raised by 9.35 °C to match UV melts; details: sodium 0.088 M
How it was run: as §1

Sequence	folding enthalpy [1] [kcal/mol]	Tm [2] [°C]
GCGATTCTCGC ((((...))))	-21.7	52
GATCACTAATGTGATC ((((((....))))))	-35.2	55.1
GATCTATTGGTAGATC ((((((....))))))	-30.4	44.2
GGTAGCGAAAGCTATACC ((((((....)))..)))	-15.5	44
GCGAAGCGAAAGCTAGGC ((..(((....)))..))	-5.32	40.9
GATCCCAAGGGGGATC ((((((....))))))	-33	58.1
GCCTGAGGAAACTTGGGC (((..((....))..)))	-29	42.3
GTCTCAGAAATGAGAC ((((((....))))))	-41.8	53.8
GTACTACGAAAGTAATAC (((.(((....))).)))	-15.2	29.8
GATGGCGAAAGCCGGATC ((((((....)))..)))	-10.2	37
GCGTTGGCGAAAGCCCGC (((..(((....))))))	-18.8	57.3
GCAAAGGGAAACCTTCGC ((.((((....)))).))	-26.8	39.2
GAATCCGAAAGGACCTTC ((((((....)))..)))	-12.7	30.3
GATCTTCATAAGATC ((((((...))))))	-28.4	43.4
GGTCTTGGAAACAAGATC (.(((((....))))).)	-25.7	44.5
GTACGCGAAAGCGATTAC ((((((....)))..)))	-11.2	29.7
GTGGGGGGAAACCCTCAC (((.(((....))).)))	-30.3	52.6
GCTCGCGGAAACGCAAGC (((.(((....))).)))	-28.7	49.8
GGGAACGGAAACGTTCTC (.(((((....))))).)	-18.2	52.9
GTGAGTGGAAACATTCAC ((((.((....)).))))	-33.9	43.9
GCGGTGCGAAAGCTCGGC ((.(.((....)).).))	-19.1	51
GATCACACGCGTGATC ((((((....))))))	-38.6	58.5
GTTAGACGAAAGTCCAAC (((.(((....))).)))	-17.3	38

Sequence	folding enthalpy [1] [kcal/mol]	Tm [2] [°C]
GATGCCGAAAGGCTAATC ((((((....)))..)))	-9.64	30.1
GGGCACGAAAGTGAGCCC ((((((....)))..)))	-32.9	56.7
GGGCGCGGAAACGCACCC (((.(((....))).)))	-43.8	62.6
GGTCTTCCGAAAGGAACC (((..(((....))))))	-10.5	26.5
GATCACAATGGTGATC ((((((....))))))	-35.1	55.3
GGGTTGTCGAAAGACCCC (((..(((....))))))	-20.5	42.7
GTGAGTGGAAACACTTAC ((.((((....)))).))	-28.8	44.8
GATCCCCTCAGGGATC ((((((....))))))	-41.7	66
GCACGGCGAAAGCCAGGC ((..(((....)))..))	-14.9	55
GTCAGCGAAAGCTTGAC ((((((....))).)))	-25.6	49.9
GCTGCGCGAAAGCCCTGC ((.(.((....)).).))	-17.3	38.5
GTGGTATCGAAAGATCAC (((..(((....))))))	-23.8	33.3
GTGGAAGCGAAAGCTCAC (((..(((....))))))	-18.8	44.3
GCATATGGAAACACATGC ((((.((....)).))))	-26.8	35.8
GCGCCGGGAAACCGGCAC (.(((((....))))).)	-8.63	53.4
GCTTTCGAAAGAAACAGC ((((((....)))..)))	-16.3	32.8
GGTAGGCCGAAAGGCACC (((..(((....))))))	-12	41.9
GGCTTCGAAAGAAGGCC ((((((....))).)))	-26.8	57.9
GACGTCGGAAACGGCGTC ((((.((....)).))))	-46.9	62.3
GGACTTGGAAACAAGTCC (((((((....)))))))	-51.1	64.7
GATCTGGACTCAGATC ((((((....))))))	-46.3	53.1
GCACAGCGAAAGCCGTGC ((((.((....)).))))	-24.4	65.6
GTTATACCGAAAGGTAAC (((..(((....))))))	-10.4	32.8

Sequence	folding enthalpy [1] [kcal/mol]	Tm [2] [°C]
GATCAAGAGTTGATC ((((((...))))))	-24.8	37.8
GATCGTGGAAACGATC ((((((....))))))	-32.5	61
GCCCAGGGAAACCCGGGC ((((.((....)).))))	-37.4	57.8
GATCACTTCCGTGATC ((((((....))))))	-35.8	56.5
GTTGATGGAAACATCAAC (((((((....)))))))	-46.2	57.7
GTATTCCGAAAGGAGTAC (((.(((....))).)))	-36.7	47.5
GCGTTGCCGAAAGGCCGC (((..(((....))))))	-16.6	55.6
GCGTATCCGAAAGGACGC (((..(((....))))))	-27.1	50.2
GAGGCAGGAAACTACCTC ((((.((....)).))))	-26.9	40.3
GATCCGGGCACGGATC ((((((....))))))	-31.1	67.8
GCGCAGCGAAAGCGGTGC ((.(.((....)).).))	-16.5	61.5
GCAGCTGGAAACAGTTGC (((.(((....))).)))	-51.6	53.1
GGGCACGAAAGTGTCCC ((((((....))).)))	-16.5	65.1
GTCTTCGAAAGAAGTGAC ((((((....)))..)))	-13.3	34
GGTAATGGAAACATTATC (.(((((....))))).)	-26.8	35.7
GTGTTCGAAAGAACGCAC ((((((....)))..)))	-12.4	48.4
GGCGACGGAAACGCCACC ((.(.((....)).).))	-16.9	46
GGAAGACGAAAGTCCTCC (((.(((....))).)))	-21.4	43
GGACGGGGAAACCTGTCC ((((.((....)).))))	-44.5	56.8
GATCTAGCTTTAGATC ((((((....))))))	-26.7	38.8
GTGTACGGAAACATACAC (((((.(....).)))))	-26	36.1
GAGTGGGGAAACCCGCTC (((.(((....))).)))	-35.8	55.6
GATCATCTCATGATC ((((((...))))))	-37.7	50

Sequence	folding enthalpy [1] [kcal/mol]	Tm [2] [°C]
GCCAGTCCGAAAGGAGGC (((..(((....))))))	-22.1	44.4
GGCTTCGAAAGAACGCC ((((((....))).)))	-22.7	50.9
GAAGTTGGAAACAGCTTC ((((.((....)).))))	-38.7	44.4
GACGTCCGAAAGGAGTC (((.(((....))))))	-24	49
GGGGTTGGAAACAGTCCC (((..((....))..)))	-24.5	36
CAGAAGAAATTCTG (((((....)))))	-12.7	33.8
GCAGGGCGAAAGCCACGC ((..(((....)))..))	-15.2	52.2
GCGAACGGAAACGTTCAC (.(((((....))))).)	-14.4	46.1
GATCGAGCTTTCGATC ((((((....))))))	-35.1	52.6
GCGTCTGGAAACAAACGC ((((.((....)).))))	-32.2	44.5
GATCGAATGTCGATC ((((((...))))))	-31.5	50.6
GGCTCAGAAATGAGCC ((((((....))))))	-38.9	67
GCGATCCGTCGC ((((....))))	-24.6	51.6
GATCATGAGAATGATC ((((((....))))))	-36.5	49.7
GGTCGCCGAAAGGCAACC (((.(((....))).)))	-24.6	56.1
GATCGTCTGAACGATC ((((((....))))))	-39.6	55.6
GCCCGTCCGAAAGGAGGC (((..(((....))))))	-13.9	43.6
GGGTTCGAAAGAATTCCC ((((((....)))..)))	-20.4	33.8
GTAGGCACGAAAGTGTAC (((..(((....))))))	-13.6	29.8
GTGGGGCGAAAGCCCAC (((.(((....))))))	-12.8	62.6
GATCCCGTTTGGGATC ((((((....))))))	-43.4	63.6
GCAGGGGGAAACCCTTGC (((.(((....))).)))	-30.8	52.2
CGCTCGGAAACGACCGCG ((((((....)))..)))	-21.6	38.6
